Source: ChEMBL document CHEMBL1127821 (J Med Chem, 1994)

What was measured:
[1] = molecular target: T1, Sodium-dependent dopamine transporter (Rattus norvegicus, UniProt P23977); assay: Inhibition of [125I]RTI-55 binding to dopamine transport sites in rat striatal membranes.; type: cell membranes, Membrane
[2] = molecular target: Sodium-dependent serotonin transporter (Rattus norvegicus, UniProt P31652); assay: Inhibition of [3H]paroxetine binding to serotonin transport sites in rat frontal cortex membranes.; type: cell membranes, Membrane
Sequence of Sodium-dependent serotonin transporter (P31652 whole entry): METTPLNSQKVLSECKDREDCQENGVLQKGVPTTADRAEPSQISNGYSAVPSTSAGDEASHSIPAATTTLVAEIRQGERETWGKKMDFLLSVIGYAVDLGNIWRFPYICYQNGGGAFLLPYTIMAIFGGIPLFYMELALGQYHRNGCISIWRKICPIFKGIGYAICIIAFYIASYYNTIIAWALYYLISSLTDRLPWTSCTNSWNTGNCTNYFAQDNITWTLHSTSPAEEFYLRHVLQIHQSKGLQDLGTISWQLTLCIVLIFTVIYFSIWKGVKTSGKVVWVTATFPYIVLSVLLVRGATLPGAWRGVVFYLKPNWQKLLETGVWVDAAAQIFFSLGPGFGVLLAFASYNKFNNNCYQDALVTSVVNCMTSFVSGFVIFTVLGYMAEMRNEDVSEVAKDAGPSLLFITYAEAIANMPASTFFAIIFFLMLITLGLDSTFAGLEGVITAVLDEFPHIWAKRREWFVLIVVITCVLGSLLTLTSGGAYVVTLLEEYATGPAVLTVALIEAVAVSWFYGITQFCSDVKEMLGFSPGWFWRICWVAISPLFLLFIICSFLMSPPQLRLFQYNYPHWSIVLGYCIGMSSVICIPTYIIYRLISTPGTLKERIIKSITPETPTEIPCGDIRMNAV
How it was run: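 Frontal cortex from male Sprague-Dawley rats, homogenized in 50 mM Tris-HCl/120 mM NaCl/5 mM KCl pH 7.4 and washed twice at 48000g. […] Filtered on GF/B presoaked in 0.05% polyethyleneimine. Nonspecific binding with 10 μM fluoxetine.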

[3] = molecular target: T1, Sodium-dependent dopamine transporter; assay: The potency of the [125I]RTI-55 for Dopamine transporter site

T1 sequence (P23977 whole entry): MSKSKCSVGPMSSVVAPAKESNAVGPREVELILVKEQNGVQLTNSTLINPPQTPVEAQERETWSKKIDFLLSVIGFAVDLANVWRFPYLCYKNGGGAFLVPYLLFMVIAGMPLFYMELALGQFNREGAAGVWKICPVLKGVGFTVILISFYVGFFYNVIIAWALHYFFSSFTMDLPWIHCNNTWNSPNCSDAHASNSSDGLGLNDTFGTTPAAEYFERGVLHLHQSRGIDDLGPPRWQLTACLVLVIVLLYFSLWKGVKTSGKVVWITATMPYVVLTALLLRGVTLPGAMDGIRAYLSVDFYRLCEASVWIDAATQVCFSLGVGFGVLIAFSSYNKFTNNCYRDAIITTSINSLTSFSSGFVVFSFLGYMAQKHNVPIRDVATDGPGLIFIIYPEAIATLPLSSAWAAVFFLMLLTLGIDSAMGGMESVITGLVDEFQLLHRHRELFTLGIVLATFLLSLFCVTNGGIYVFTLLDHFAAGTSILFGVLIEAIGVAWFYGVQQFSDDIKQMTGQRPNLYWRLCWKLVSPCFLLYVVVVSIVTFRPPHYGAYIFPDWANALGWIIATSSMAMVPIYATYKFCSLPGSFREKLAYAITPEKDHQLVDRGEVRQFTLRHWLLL

SMILES: CCC(=O)C1C(C2CCCCC2)CC2CCC1N2C (stereo unspecified)
- IC50 [1]: 4610 nM
- Ki [2]: > 10000 nM

SMILES: CCC(=O)C1C(CC)CC2CCC1N2C (stereo unspecified)
- IC50 [1]: > 50000 nM
- Ki [2]: > 10000 nM

SMILES: CCC(=O)C1C(c2ccccc2)CC2CCC1N2C (stereo unspecified)
- Ki [2]: 1010 nM

SMILES: CCC(=O)C1C(c2ccc(C(C)(C)C)cc2)CC2CCC1N2C (stereo unspecified)
- IC50 [1]: 2120 nM
- Ki [2]: 1770 nM

SMILES: CCC(=O)C1C(c2ccc(C(C)C)cc2)CC2CCC1N2C (stereo unspecified)
- IC50 [1]: 436 nM
- Ki [2]: 35.8 nM

SMILES: CCC(=O)C1C(c2ccc3ccccc3c2)CC2CCC1N2C (stereo in doubt; (+)-21a)
- IC50 [1]: 0.043 nM
- Ki [2]: 0.121 nM

SMILES: CC(=O)C1C(c2ccc3ccccc3c2)CC2CCC1N2C (stereo unspecified)
- IC50 [1]: 0.28 nM
- Ki [2]: 1.06 nM

SMILES: CCOC(=O)C1C(c2ccc(I)cc2)CC2CCC1N2C (stereo unspecified)
- Kd [3]: 1 nM

SMILES: CCC(=O)C1C(c2ccc(C)cc2)CC2CCC1N2C (stereo in doubt; 12a)
- IC50 [1]: 8.2 nM
- Ki [2]: 131 nM

SMILES: CCc1ccc(C2CC3CCC(C2C(C)=O)N3C)cc1 (stereo unspecified)
- IC50 [1]: 152 nM
- Ki [2]: 78.2 nM

SMILES: CCC(=O)C1C(c2ccc3ccccc3c2)CC2CCC1N2C (stereo in doubt; 21a)
- IC50 [1]: 0.115 nM
- Ki [2]: 0.394 nM

SMILES: CCC(=O)C1C(c2ccc(C)cc2)CC2CCC1N2C (single isomer, unassigned; (-))
- IC50 [1]: 1340 nM
- Ki [2]: > 10000 nM

SMILES: CCC(=O)C1C(c2cccc3ccccc23)CC2CCC1N2C (stereo unspecified)
- IC50 [1]: 5.34 nM
- Ki [2]: 20.9 nM

SMILES: CC(=O)C1C(c2cccc3ccccc23)CC2CCC1N2C (stereo unspecified)
- Ki [2]: 25.6 nM

SMILES: CCC(=O)C1C(c2ccc(F)cc2)CC2CCC1N2C (stereo unspecified)
- IC50 [1]: 15.3 nM
- Ki [2]: 630 nM

SMILES: CC(=O)C1C(c2ccccc2)CC2CCC1N2C (stereo unspecified)
- IC50 [1]: 114 nM
- Ki [2]: 1360 nM

SMILES: CCC(=O)C1C(c2ccccc2C)CC2CCC1N2C (stereo unspecified)
- IC50 [1]: 1290 nM
- Ki [2]: > 10000 nM

SMILES: CCC(=O)C1C(c2ccc3ccccc3c2)CC2CCC1N2C (single isomer, unassigned; (-))
- IC50 [1]: 113 nM
- Ki [2]: 484 nM

SMILES: CCC(=O)C1C(c2ccc(C)cc2)CC2CCC1N2C (single isomer, unassigned; (+))
- IC50 [1]: 4.21 nM
- Ki [2]: 74 nM

SMILES: CC(=O)C1C(c2ccc(C)cc2)CC2CCC1N2C (stereo unspecified)
- IC50 [1]: 9.8 nM
- Ki [2]: 122 nM

SMILES: CC(=O)C1C(c2ccc(F)cc2)CC2CCC1N2C (stereo unspecified)
- IC50 [1]: 70.8 nM
- Ki [2]: 857 nM

SMILES: CCC(=O)C1C(c2ccc(-c3ccccc3)cc2)CC2CCC1N2C (stereo unspecified)
- IC50 [1]: 2.29 nM
- Ki [2]: 4.31 nM
